# Reference: article PMC8247328 (British Journal of Clinical Pharmacology, 2020)
# Where a SMILES comes first, the peptide text is derived from it. [ ]: non-standard residue; d: D form.
# Assays:
# MPTP‐treated mice = conditions: cited from earlier work
# PBMCs = type: cell-based, human; conditions: Part 2; 25 mg s.c. once daily; after 27 days
# [1] = test system: patients with early stage HD; experiment: Safety: treatment-emergent adverse events, laboratory, vital signs, ECG; type: in vivo, human
# How it was run: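 The trial was randomized and placebo-controlled in early HD. Part 1 gave 5, 15 or 25 mg subcutaneously once daily for 7 days (6 active, 2 placebo per cohort). Part 2 re-randomized patients 12:12 to 28 days. Adverse events, vitals, laboratory, ECG and physical examination were recorded on clinic days and at home visits (days 7, 14, 21 in Part 2). Plasma histamine was sampled 15 and 30 min post-dose.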
# rats = conditions: ischaemia/reperfusion, single dose of 4 mg/kg; cited from earlier work
# [2] = test system: mitochondrial function in calf muscle; experiment: Dynamic 31P-MRS of calf skeletal muscle; type: in vivo, human
# How it was run: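 Calf muscle was scanned by dynamic 31P-MRS at 7 T with a surface coil and an MRI-compatible pedal ergometer, before, during and after exercise (pulse-acquire, 2-s resolution, flip 45°, 1 average). Pi, PCr and ATP peaks were integrated. τPCr came from a monoexponential fit, and pH from the PCr–Pi frequency difference. Scans were repeated after a 10-min break if end-exercise pH was <6.8. Outliers deviating >5% (up to 10%) were removed. Timing: screening and day 7 (Part 1), day −1 and day 27 (Part 2), 1.5 h post-dose. Analysis was ANCOVA; the posthoc split used the pre-dose median.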
# [3] = test system: mitochondrial function in the visual cortex; experiment: 31P-MRS of the visual cortex before, during and after visual stimulation; type: in vivo, human; conditions: Part 2, 25 mg s.c. once daily 28 d
# How it was run: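 At 3 T, a 6-cm 31P transmit/receive surface coil was placed over the visual cortex, positioned using a 10-mm water sphere on 1H images. Adiabatic pulse-acquire (TR 2 s, flip 90°) FIDs were collected for 4 min at rest (128 averages), 8 min during visual activation (256) and 8 min after (256). Time-domain fitting with prior knowledge gave PCr/ATP, Pi/PCr, Pi/ATP and pH. Scans ran on day −1 and 1.5 h post-dose on day 27; mixed-model ANCOVA used baseline as covariate.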
# [4] = Part 1, 5 mg s.c. once daily 7 d, n=6, day 7
# [5] = Part 1, 15 mg s.c. once daily 7 d, n=6, day 7
# [6] = Part 1, 25 mg s.c. once daily 7 d, ANCOVA
# [7] = Part 1, 25 mg s.c. once daily 7 d, n=6, day 7
# [8] = Part 2, 25 mg s.c. once daily 28 d, ANCOVA
# [9] = Part 2, 25 mg s.c. once daily 28 d, n=11, day 27
compound,measurement,setting,value
"N=C(N)NCCC[C@@H](NC(=O)[C@@H](N)Cc1ccccc1)C(=O)N[C@@H](Cc1ccccc1)C(=O)N[C@@H](CCCCN)C(N)=O [SBT‐020, H‐Phe‐D‐Arg‐Phe‐Lys‐NH2] (H-F[dR]FK-NH2)",Attenuation of MPTP‐induced dopamine depletion,"MPTP‐treated mice; MPTP‐treated mice, single dose of 4 mg/kg",40%
same,Neuroprotection in the striatum,"MPTP‐treated mice; acute MPTP model, peripheral administration at 5 mg/kg, ref not given",sufficient to achieve neuroprotection
same,Effect in MPTP‐induced mouse model of Parkinson's disease,MPTP‐treated mice; given systemically,effective in attenuating injury and improving neurotransmitter release
same,Effect on ∆Ψm values and half maximal inhibitory concentration values for carvedilol and verapamil,PBMCs,no effect
same,Overall safety,"[1]; 5, 15, 25 mg s.c. once daily 7 d and 25 mg 28 d",safe in all dose levels
same,Plasma histamine levels,[1]; 15 and 30 minutes after administration,not elevated
same,Severity of injection site reactions,"[1]; Parts 1 and 2, developed within a few minutes of dosing, resolved within the hour",mild
same,Infarct size and myocardial lipid peroxidation,rats,significantly reduced
same,"τPCr with 31P‐MRS, contrast vs placebo (95% CI)","[2]; Part 1, 5 mg s.c. once daily 7 d, ANCOVA","6.505 (−3.4601, 16.4696) P = .1844 s"
same,"PCr/ATP resting phase 31P‐MRS scan, LS mean",[2]; [4],3.7838
same,"PCr/pi resting phase 31P‐MRS scan, LS mean",[2]; [4],9.9289
same,"τPCr with 31P‐MRS, LS mean","[2]; Part 1, 5 mg s.c. once daily 7 d, n=6, day 7, 1.5 h post dose",40.9016 s
same,"τPCr with 31P‐MRS, contrast vs placebo (95% CI)","[2]; Part 1, 15 mg s.c. once daily 7 d, ANCOVA","8.807 (−1.0294, 18.6436) P = .0757 s"
same,"PCr/ATP resting phase 31P‐MRS scan, LS mean",[2]; [5],3.8400
same,"PCr/pi resting phase 31P‐MRS scan, LS mean",[2]; [5],11.5607
same,"τPCr with 31P‐MRS, LS mean","[2]; Part 1, 15 mg s.c. once daily 7 d, n=6, day 7, 1.5 h post dose",43.2040 s
same,"PCr/pi resting phase 31P‐MRS scan, contrast vs placebo (95% CI)",[2]; [6],"0.7604 (−1.0773, 2.598) P = .3948"
same,"τPCr with 31P‐MRS, contrast vs placebo (95% CI)",[2]; [6],"5.477 (−5.5072, 16.4620) P = .3047 s"
same,"PCr/ATP resting phase 31P‐MRS scan, LS mean",[2]; [7],3.8510
same,"PCr/pi resting phase 31P‐MRS scan, LS mean",[2]; [7],11.2289
same,"τPCr with 31P‐MRS, LS mean","[2]; Part 1, 25 mg s.c. once daily 7 d, n=6, day 7, 1.5 h post dose",39.8743 s
same,Mean τPCr after 7 days of treatment,"[2]; Part 1, 5‐mg cohort, baseline mean 41.9",42.5 s
same,Mean τPCr after 7 days of treatment,"[2]; Part 1, 15‐mg cohort, baseline mean 40.0",43.1 s
same,Mean τPCr after 7 days of treatment,"[2]; Part 1, 25‐g cohort (so in the source), baseline mean 39.2",38.8 s
same,"Effect on τPCr, ∆Ψm and percentage of dysfunctional PBMCs","[2]; Part 1, after 7 days of treatment, 5, 15, 25 mg",No overall or dose‐related effects
same,"PCr/ATP resting phase 31P‐MRS scan, contrast vs placebo (95% CI)",[2]; [8],"−.07 (−0.3, 0.2) P = .54"
same,"PCr/pi resting phase 31P‐MRS scan, contrast vs placebo (95% CI)",[2]; [8],"0.1 (−2.0, 2.1) P = .94"
same,"τPCr with 31P‐MRS, contrast vs placebo (95% CI)",[2]; [8],"2.8 (−9.3, 15.0) P = .63 sec"
same,"PCr/ATP resting phase 31P‐MRS scan, LS mean",[2]; [9],3.7
same,"PCr/pi resting phase 31P‐MRS scan, LS mean",[2]; [9],10.2
same,"τPCr with 31P‐MRS, LS mean","[2]; Part 2, 25 mg s.c. once daily 28 d, n=11, day 27, 1.5 h post dose",40.8 s
same,"Change of τPCr, posthoc","[2]; Part 2, active, high mitochondrial function group (τPCr of < 42.4 s)",did not decrease
same,"Effect on τPCr, ∆Ψm and percentage of dysfunctional PBMCs","[2]; Part 2, after 28 days of treatment, 25 mg",No overall effects
same,Effect on brain mitochondrial function compared to placebo,[3],No overall statistically significant effect
same,"PCr/ATP after visual stimulation (central 31P‐MRS), contrast vs placebo (95% CI)",[3]; ANCOVA,"−0.02 (−0.1, 0.05) P = .57"
same,"Pi/ATP after visual stimulation (central 31P‐MRS), contrast vs placebo (95% CI)",[3]; ANCOVA,"0.0073 (−0.0270, 0.0415) P = .6613"
same,"Pi/ATP before visual stimulation (central 31P‐MRS), contrast vs placebo (95% CI)",[3]; ANCOVA,"−0.002 (−0.02, 0.02) P = .80"
same,"Pi/ATP during visual stimulation (central 31P‐MRS), contrast vs placebo (95% CI)",[3]; ANCOVA,"−0.004 (−0.02, 0.01) P = .57"
same,"Pi/PCr after visual stimulation (central 31P‐MRS), contrast vs placebo (95% CI)",[3]; ANCOVA,"0.02 (−0.02, 0.06) P = .32"
same,"Pi/PCr before visual stimulation (central 31P‐MRS), contrast vs placebo (95% CI)",[3]; ANCOVA,"0.0007 (−0.02, 0.02) P = .93"
same,"Pi/PCr during visual stimulation (central 31P‐MRS), contrast vs placebo (95% CI)",[3]; ANCOVA,"0.004 (−0.03, 0.03) P = .81"
same,"PCr/ATP after visual stimulation (central 31P‐MRS), LS mean","[3]; n=11, day 27",0.9
same,"PCr/ATP before visual stimulation (central 31P‐MRS), LS mean","[3]; n=11, day 27",0.8
